Measurements from ChEMBL document CHEMBL1155362, “Synthesis, characterization and derivatization of some novel types of mono- and bis-imidazolidineiminothiones and imidazolidineiminodithiones with antitumor, antiviral, antibacterial and antifungal activities--part I” (Eur J Med Chem, 2009).
≈ marks a conversion by molar mass, not a printed value. Calls of active or inactive are those of the source. No cut-off for these calls is given here.

Tests used:
Bacillus subtilis [1] = assay: Antibacterial activity against Bacillus subtilis NCIB 3610 at 5 mg/ml by agar disk diffusion assay; type: functional; details: Bacillus subtilis, NCIB 3610; read-out: DIZ
Hepatovirus A = assay: Antiviral activity against Hepatitis A virus infected african green monkey Vero cells at 10^-4 dilution of 5 mg/ml by plaque formation assay; type: functional
Method in brief: (§1)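 Compound dilutions prepared from a 5 mg/mL DMSO stock, using the maximum non-toxic dilution for Vero cells over 3 days; 0.1 mL virus (10³) mixed with 0.1 mL compound for 1 h at room temperature; mixture inoculated onto washed Vero monolayers in 12-well plates and adsorbed at 37 °C; 2× MEM/agarose overlay applied; read-out % reduction in plaque count versus untreated virus control.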

Pseudomonas aeruginosa [2] = assay: Antibacterial activity against Pseudomonas aeruginosa NCIB 9016 at 5 mg/ml by agar disk diffusion assay; type: functional; details: Pseudomonas aeruginosa, NCIB 9016; read-out: DIZ
Bacillus subtilis [3] = assay: Antibacterial activity against Bacillus subtilis NCIB 3610 at 2.5 mg/ml by agar disk diffusion assay; type: functional; details: Bacillus subtilis, NCIB 3610; read-out: DIZ
Candida albicans [4] = assay: Antifungal activity against Candida albicans IMRU 3669 at 5 mg/ml by agar disk diffusion assay; type: functional; details: for zone of inhibition at 5000 µg/mL: Candida albicans, IMRU 3669, read-out: DIZ
Method in brief: (§2)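 Fungi maintained on Czapek's Dox agar; agar well diffusion with 1 cm wells and […] of each concentration (1, 2.5, 5 mg/mL) in DMF; inhibition zone diameter measured.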

Pseudomonas aeruginosa [5] = assay: Antibacterial activity against Pseudomonas aeruginosa NCIB 9016 at 2.5 mg/ml by agar disk diffusion assay; type: functional; details: Pseudomonas aeruginosa, NCIB 9016; read-out: DIZ
Salmonella typhi [6] = assay: Antibacterial activity against Salmonella typhi NCIMB 9331 at 5 mg/ml by agar disk diffusion assay; type: functional, Salmonella enterica subsp. enterica serovar Typhi; details: Salmonella enterica, read-out: DIZ
Bacillus subtilis [7] = assay: Antibacterial activity against Bacillus subtilis NCTC 1040 at 5 mg/ml by agar disk diffusion assay; type: functional; details: read-out: DIZ
Candida albicans [8] = assay: Antifungal activity against Candida albicans IMRU 3669 at 2.5 mg/ml by agar disk diffusion assay; type: functional; details: read-out: DIZ; method in brief: as §2
Staphylococcus aureus [9] = assay: Antibacterial activity against Staphylococcus aureus NCTC 7447 at 5 mg/ml by agar disk diffusion assay; type: functional; details: read-out: DIZ
Aspergillus niger [10] = assay: Antifungal activity against Aspergillus niger IMI 31726 at 5 mg/ml by agar disk diffusion assay; type: functional; details: read-out: DIZ
Pseudomonas aeruginosa [11] = assay: Antibacterial activity against Pseudomonas aeruginosa NCIB 9016 at 1 mg/ml by agar disk diffusion assay; type: functional; details: Pseudomonas aeruginosa, NCIB 9016; read-out: DIZ
Aspergillus niger [12] = assay: Antifungal activity against Aspergillus niger Ferm-BAM C-21 at 5 mg/ml by agar disk diffusion assay; type: functional; details: read-out: DIZ; method in brief: as §2
Coxsackievirus B4 = assay: Antiviral activity against Coxsackievirus B4 infected african green monkey Vero cells at 10^-4 dilution of 5 mg/ml by plaque formation assay; type: functional, organism-based; method in brief: as §1
Human alphaherpesvirus 1 = assay: Antiviral activity against HSV1 infected african green monkey Vero cells at 10^-4 dilution of 5 mg/ml by plaque formation assay; type: functional; method in brief: as §1
Bacillus subtilis [13] = assay: Antibacterial activity against Bacillus subtilis NCIB 3610 at 1 mg/ml by agar disk diffusion assay; type: functional; details: Bacillus subtilis, NCIB 3610; read-out: DIZ
Escherichia coli = assay: Antibacterial activity against Escherichia coli NCTC 10416 at 5 mg/ml by agar disk diffusion assay; type: functional; details: read-out: DIZ
Aspergillus niger [14] = assay: Antifungal activity against Aspergillus niger Ferm-BAM C-21 at 2.5 mg/ml by agar disk diffusion assay; type: functional; details: read-out: DIZ; method in brief: as §2
Aspergillus niger [15] = assay: Antifungal activity against Aspergillus niger Ferm-BAM C-21 at 1 mg/ml by agar disk diffusion assay; type: functional; details: read-out: DIZ; method in brief: as §2
Candida albicans [16] = assay: Antifungal activity against Candida albicans IMRU 3669 by macrotube dilution assay; type: functional
Method in brief: (§3)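 Macrotube twofold dilution per NCCLS/CLSI guidelines for fungi; 2 mg compound in 2.0 mL DMF, serially diluted across 14 tubes of Czapek's Dox medium, with a control tube; inoculum added to halve the concentration; 30 °C for 72 h; MIC is the lowest concentration without visible growth.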

Staphylococcus aureus [17] = assay: Antimicrobial activity against Staphylococcus aureus NCTC 7447 by macrotube dilution assay; type: functional
Bacillus subtilis [18] = assay: Antimicrobial activity against Bacillus subtilis NCTC 1040 by macrotube dilution assay; type: functional
Aspergillus niger [19] = assay: Antifungal activity against Aspergillus niger Ferm-BAM C-21 by macrotube dilution assay; type: functional; method in brief: as §3
Klebsiella pneumoniae = assay: Antimicrobial activity against Klebsiella pneumoniae NCIMB 9111 by macrotube dilution assay; type: functional
Salmonella typhi [20] = assay: Antimicrobial activity against Salmonella typhi NCIMB 9331 by macrotube dilution assay; type: functional, Salmonella enterica subsp. enterica serovar Typhi; details: Salmonella enterica
Candida albicans [21] = assay: Antifungal activity against Candida albicans IMRU 3669 at 1 mg/ml by agar disk diffusion assay; type: functional; details: read-out: DIZ; method in brief: as §2
HeLa = assay: Cytotoxicity against human HeLa cells assessed as surviving fraction after 48 hrs by SRB assay; type: functional, cell-based; details: Homo sapiens, HeLa, 48 h; read-out: IC50
Method in brief: (§4)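 Cells seeded at 10⁴ cells/well and left 24 h to attach, then exposed to […] in triplicate wells per dose. Incubation 48 h, 37 °C, 5% CO₂. Cells fixed and stained with sulforhodamine B, excess dye removed with acetic acid, bound dye taken up in Tris EDTA and read on an ELISA reader. Surviving fraction plotted against concentration.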

[22] = Antitumor activity against mouse EAC cells assessed as inhibition of cell viability at 100 ug/ml after 2 hrs by trypan blue exclusion assay; type: functional; details: Ehrlich
Method in brief: (§5)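 EAC cells aspirated from ascitic fluid of inoculated mice and diluted in saline; 0.1 mL cell suspension, 0.8 mL RPMI 1640 and 0.1 mL compound (25, 50 or 100) incubated 2 h at 37 °C; non-viable cells counted by trypan blue exclusion; % non-viable = dead/total × 100.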

HepG2 = assay: Cytotoxicity against human HepG2 cells assessed as surviving fraction after 48 hrs by SRB assay; type: functional, cell-based; details: Homo sapiens, HepG2, 48 h; read-out: IC50; method in brief: as §4
MCF7 = assay: Cytotoxicity against human MCF7 cells assessed as surviving fraction after 48 hrs by SRB assay; type: functional, cell-based; details: Homo sapiens, MCF7, 48 h; read-out: IC50; method in brief: as §4
U-251 = assay: Cytotoxicity against human U251 cells assessed as surviving fraction after 48 hrs by SRB assay; type: functional, cell-based; details: Homo sapiens, U-251, 48 h; read-out: IC50; method in brief: as §4
[23] = Antitumor activity against mouse EAC cells assessed as inhibition of cell viability at 50 ug/ml after 2 hrs by trypan blue exclusion assay; type: functional; details: Ehrlich; method in brief: as §5
HCT-116 = assay: Cytotoxicity against human HCT116 cells assessed as surviving fraction after 48 hrs by SRB assay; type: functional, cell-based; details: Homo sapiens, HCT-116, 48 h; read-out: IC50; method in brief: as §4
[24] = Antitumor activity against mouse EAC cells assessed as inhibition of cell viability at 25 ug/ml after 2 hrs by trypan blue exclusion assay; type: functional; details: Ehrlich; method in brief: as §5

N=C1C(=S)N(c2ccc(Cl)c(Cl)c2)C(=O)N1c1ccc(Cl)cc1
zone of inhibition at 5000 µg/mL (Bacillus subtilis [1]): 14 mm | Activity (Hepatovirus A): inactive | zone of inhibition at 5000 µg/mL (Pseudomonas aeruginosa [2]): 18 mm | zone of inhibition at 2500 µg/mL (Bacillus subtilis [3]): 13 mm | diameter of the inhibition zone (DIZ) (Candida albicans [4]): 14 mm | zone of inhibition at 5000 µg/mL (Candida albicans [4]): 17 mm | zone of inhibition at 2500 µg/mL (Pseudomonas aeruginosa [5]): 16 mm | zone of inhibition at 5000 µg/mL (Salmonella typhi [6]): 17 mm | zone of inhibition at 5000 µg/mL (Bacillus subtilis [7]): 16 mm | zone of inhibition at 2500 µg/mL (Candida albicans [8]): 13 mm | zone of inhibition at 5000 µg/mL (Staphylococcus aureus [9]): 16 mm | zone of inhibition at 5000 µg/mL (Aspergillus niger [10]): 21 mm | zone of inhibition at 1000 µg/mL (Pseudomonas aeruginosa [11]): 15 mm | zone of inhibition at 5000 µg/mL (Aspergillus niger [12]): 17 mm | Activity (Coxsackievirus B4): inactive | Activity (Human alphaherpesvirus 1): inactive | zone of inhibition at 1000 µg/mL (Bacillus subtilis [13]): 13 mm | zone of inhibition at 5000 µg/mL (Escherichia coli): 19 mm | zone of inhibition at 2500 µg/mL (Aspergillus niger [14]): 15 mm

N=C1C(=S)N(c2ccc(I)cc2)C(=S)N1c1ccc(I)cc1
zone of inhibition at 1000 µg/mL (Aspergillus niger [15]): 12 mm | zone of inhibition at 5000 µg/mL (Bacillus subtilis [1]): 24 mm | zone of inhibition at 5000 µg/mL (Pseudomonas aeruginosa [2]): 20 mm | zone of inhibition at 2500 µg/mL (Bacillus subtilis [3]): 21 mm | zone of inhibition at 5000 µg/mL (Candida albicans [4]): 21 mm | zone of inhibition at 2500 µg/mL (Pseudomonas aeruginosa [5]): 17 mm | MIC (Candida albicans [16]): 1.95 µg/mL (≈ 3.55 µM) | zone of inhibition at 2500 µg/mL (Candida albicans [8]): 20 mm | MIC (Staphylococcus aureus [17]): 15.6 µg/mL (≈ 28.4 µM) | zone of inhibition at 1000 µg/mL (Pseudomonas aeruginosa [11]): 15 mm | MIC (Bacillus subtilis [18]): 3.9 µg/mL (≈ 7.1 µM) | zone of inhibition at 5000 µg/mL (Aspergillus niger [12]): 17 mm | MIC (Aspergillus niger [19]): 0.49 µg/mL (≈ 0.892 µM) | MIC (Klebsiella pneumoniae): 7.8 µg/mL (≈ 14.2 µM) | MIC (Salmonella typhi [20]): 1.95 µg/mL (≈ 3.55 µM) | zone of inhibition at 1000 µg/mL (Bacillus subtilis [13]): 19 mm | zone of inhibition at 1000 µg/mL (Candida albicans [21]): 19 mm | zone of inhibition at 2500 µg/mL (Aspergillus niger [14]): 15 mm

N=C1C(=S)N(c2ccc(I)cc2)C(=O)N1c1cc(Cl)c(Cl)cc1Cl
Activity (Hepatovirus A): 40% | zone of inhibition at 5000 µg/mL (Candida albicans [4]): 17 mm | zone of inhibition at 5000 µg/mL (Salmonella typhi [6]): 17 mm | zone of inhibition at 5000 µg/mL (Bacillus subtilis [7]): 17 mm | zone of inhibition at 5000 µg/mL (Staphylococcus aureus [9]): 18 mm | zone of inhibition at 5000 µg/mL (Aspergillus niger [10]): 20 mm | Activity (Coxsackievirus B4): inactive | Activity (Human alphaherpesvirus 1): inactive | zone of inhibition at 5000 µg/mL (Escherichia coli): 16.5 mm

CCOc1ccc(N2C(=O)N(c3c(CC)cc(Cc4cc(CC)c(N5C(=N)C(=S)N(c6ccc(OCC)cc6)C5=O)c(CC)c4)cc3CC)C(=N)C2=S)cc1
zone of inhibition at 5000 µg/mL (Bacillus subtilis [1]): 15 mm | IC50 (HeLa): 2.42 µg/mL (≈ 3.12 µM) | inhibition at 100 µg/mL [22]: 90% | zone of inhibition at 5000 µg/mL (Pseudomonas aeruginosa [2]): 15 mm | zone of inhibition at 2500 µg/mL (Bacillus subtilis [3]): 14 mm | zone of inhibition at 5000 µg/mL (Candida albicans [4]): 15 mm | zone of inhibition at 2500 µg/mL (Pseudomonas aeruginosa [5]): 13 mm | IC50 (HepG2): 5.44 µg/mL (≈ 7.02 µM) | IC50 (MCF7): 2.15 µg/mL (≈ 2.77 µM) | IC50 (U-251): 1.01 µg/mL (≈ 1.3 µM) | inhibition at 50 µg/mL [23]: 80% | IC50 (HCT-116): 4.36 µg/mL (≈ 5.63 µM) | zone of inhibition at 2500 µg/mL (Candida albicans [8]): 14 mm | inhibition at 25 µg/mL [24]: 60% | zone of inhibition at 5000 µg/mL (Aspergillus niger [12]): 13 mm | zone of inhibition at 1000 µg/mL (Bacillus subtilis [13]): 13 mm | zone of inhibition at 1000 µg/mL (Candida albicans [21]): 12 mm
